# According to ChEMBL document CHEMBL1150393, “Evaluation of radiolabeled (hetero)aromatic analogues of N-(2-diethylaminoethyl)-4-iodobenzamide for imaging and targeted radionuclide therapy of melanoma” (J Med Chem, 2008):
# Tests used:
# [1] = Ratio of drug level in tumor to lung of C57BL/6 mouse bearing mouse B16-F0 cells at 0.74 to 0.92 MBq, iv after 6 hrs; format: ADME, organism-based; settings: in vivo
# Summary of the method: (§1)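 Tumour and organ radioactive concentrations came from whole-body cryosection counting (40 µm slices, eight per mouse, two mice per time) after tail-vein injection of the [¹²⁵I]-labelled compound (0.1 µmol) into male C57BL6 mice bearing s.c. B16-F0 melanoma. Each value is the ratio of the tumour concentration to the organ concentration.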
# [2] = test system: Lung; test: Biodistribution in lung of C57BL/6 mouse bearing mouse B16-F0 cells at 0.74 to 0.92 MBq, iv after 1 hr; format: ADME, organism-based; settings: in vivo
# Summary of the method: (§2)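 Male C57BL6 mice with s.c. left-flank B16-F0 melanoma (5 × 10⁵ cells in PBS). Two mice per time point frozen in liquid nitrogen after CO₂ sacrifice. Eight 40 µm whole-body cryosections per mouse read by multiwire proportional counter. cpm/mm² converted to kBq/g and expressed as %ID/g.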
# [3] = test system: Lung; test: Biodistribution in lung of C57BL/6 mouse bearing mouse B16-F0 cells at 0.74 to 0.92 MBq, iv after 6 hrs; format: ADME, organism-based; settings: in vivo; summary of the method: as §2
# [4] = Biodistribution in tumor of C57BL/6 mouse bearing mouse B16-F0 cells at 0.74 to 0.92 MBq, iv after 24 hrs; format: ADME, organism-based, Neoplasm; settings: in vivo
# Summary of the method: (§3)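 [¹²⁵I]-labelled compound given iv by tail vein (0.1 µmol per mouse) to male C57BL6 mice bearing s.c. B16-F0 flank tumours (5 × 10⁵ cells in PBS). Two mice per time point were killed by CO₂, frozen in liquid nitrogen and cut into 40 µm cryosections, eight slices per mouse. Slice radioactivity was read on a multiwire proportional counter, converted to kBq/g and reported as %ID/g.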
# [5] = Biodistribution in tumor of C57BL/6 mouse bearing mouse B16-F0 cells at 0.74 to 0.92 MBq, iv after 6 hrs; format: ADME, organism-based, Neoplasm; settings: in vivo; summary of the method: as §3
# [6] = test system: Liver; test: Biodistribution in liver of C57BL/6 mouse bearing mouse B16-F0 cells at 0.74 to 0.92 MBq, iv after 24 hrs; format: ADME, organism-based; settings: in vivo; summary of the method: as §2
# [7] = Ratio of drug level in tumor to liver of C57BL/6 mouse bearing mouse B16-F0 cells at 0.74 to 0.92 MBq, iv after 24 hrs; format: ADME, organism-based; settings: in vivo; summary of the method: as §1
# [8] = Biodistribution in Stomach content of C57BL/6 mouse bearing mouse B16-F0 cells at 0.74 to 0.92 MBq, iv after 3 hrs; format: ADME, organism-based; settings: in vivo; summary of the method: as §2
# [9] = Biodistribution in tumor of C57BL/6 mouse bearing mouse B16-F0 cells at 0.74 to 0.92 MBq, iv after 1 hr; format: ADME, organism-based, Neoplasm; settings: in vivo; summary of the method: as §3
# [10] = test system: Brain; test: Biodistribution in brain of C57BL/6 mouse bearing mouse B16-F0 cells at 0.74 to 0.92 MBq, iv after 1 hr; format: ADME, organism-based; settings: in vivo; summary of the method: as §2
# [11] = Biodistribution in uvea of C57BL/6 mouse bearing mouse B16-F0 cells at 0.74 to 0.92 MBq, iv after 3 hrs; format: ADME, organism-based, Uveal tract; settings: in vivo; summary of the method: as §3
# [12] = test system: Liver; test: Biodistribution in liver of C57BL/6 mouse bearing mouse B16-F0 cells at 0.74 to 0.92 MBq, iv after 6 hrs; format: ADME, organism-based; settings: in vivo; summary of the method: as §2
# [13] = Ratio of drug level in tumor to brain of C57BL/6 mouse bearing mouse B16-F0 cells at 0.74 to 0.92 MBq, iv after 3 hrs; format: ADME, organism-based; settings: in vivo; summary of the method: as §1
# [14] = Biodistribution in uvea of C57BL/6 mouse bearing mouse B16-F0 cells at 0.74 to 0.92 MBq, iv after 6 hrs; format: ADME, organism-based, Uveal tract; settings: in vivo; summary of the method: as §3
# [15] = Partition coefficient, log P in phosphate buffer solution at pH 7.4; format: physicochemical
# Summary of the method: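 Shake-flask partition: 50 µM [¹²⁵I]-labelled compound in phosphate buffer pH 7.4 was mixed with 2 mL n-octanol. Each phase was γ-counted, P was taken as the octanol/buffer activity ratio, and log P was reported.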
# [16] = Ratio of drug level in tumor to liver of C57BL/6 mouse bearing mouse B16-F0 cells at 0.74 to 0.92 MBq, iv after 6 hrs; format: ADME, organism-based; settings: in vivo; summary of the method: as §1
# [17] = Biodistribution in Stomach content of C57BL/6 mouse bearing mouse B16-F0 cells at 0.74 to 0.92 MBq, iv after 1 hr; format: ADME, organism-based; settings: in vivo; summary of the method: as §2
# [18] = test system: Blood; test: Biodistribution in blood of C57BL/6 mouse bearing mouse B16-F0 cells at 0.74 to 0.92 MBq, iv after 3 hrs; format: ADME, organism-based; settings: in vivo; summary of the method: as §2
# [19] = test system: Blood; test: Biodistribution in blood of C57BL/6 mouse bearing mouse B16-F0 cells at 0.74 to 0.92 MBq, iv after 6 hrs; format: ADME, organism-based; settings: in vivo; summary of the method: as §2
# [20] = test system: Kidney; test: Biodistribution in kidney of C57BL/6 mouse bearing mouse B16-F0 cells at 0.74 to 0.92 MBq, iv after 3 hrs; format: ADME, organism-based; settings: in vivo; summary of the method: as §2
# [21] = Ratio of drug level in tumor to lung of C57BL/6 mouse bearing mouse B16-F0 cells at 0.74 to 0.92 MBq, iv after 1 hr; format: ADME, organism-based; settings: in vivo; summary of the method: as §1
# [22] = Biodistribution in uvea of C57BL/6 mouse bearing mouse B16-F0 cells at 0.74 to 0.92 MBq, iv after 72 hrs; format: ADME, organism-based, Uveal tract; settings: in vivo; summary of the method: as §3
# [23] = test system: Muscle tissue; test: Biodistribution in muscle of C57BL/6 mouse bearing mouse B16-F0 cells at 0.74 to 0.92 MBq, iv after 1 hr; format: ADME, organism-based; settings: in vivo; summary of the method: as §2
# [24] = test system: Spleen; test: Biodistribution in spleen of C57BL/6 mouse bearing mouse B16-F0 cells at 0.74 to 0.92 MBq, iv after 3 hrs; format: ADME, organism-based; settings: in vivo; summary of the method: as §3
# [25] = test system: Spleen; test: Biodistribution in spleen of C57BL/6 mouse bearing mouse B16-F0 cells at 0.74 to 0.92 MBq, iv after 1 hr; format: ADME, organism-based; settings: in vivo; summary of the method: as §3
# [26] = test system: Liver; test: Biodistribution in liver of C57BL/6 mouse bearing mouse B16-F0 cells at 0.74 to 0.92 MBq, iv after 1 hr; format: ADME, organism-based; settings: in vivo; summary of the method: as §2
# [27] = Biodistribution in Stomach content of C57BL/6 mouse bearing mouse B16-F0 cells at 0.74 to 0.92 MBq, iv after 6 hrs; format: ADME, organism-based; settings: in vivo; summary of the method: as §2
# [28] = Biodistribution in tumor of C57BL/6 mouse bearing mouse B16-F0 cells at 0.74 to 0.92 MBq, iv after 3 hrs; format: ADME, organism-based, Neoplasm; settings: in vivo; summary of the method: as §3
# [29] = Biodistribution in tumor of C57BL/6 mouse bearing mouse B16-F0 cells at 0.74 to 0.92 MBq, iv after 72 hrs; format: ADME, organism-based, Neoplasm; settings: in vivo; summary of the method: as §3
# [30] = Ratio of drug level in tumor to brain of C57BL/6 mouse bearing mouse B16-F0 cells at 0.74 to 0.92 MBq, iv after 1 hr; format: ADME, organism-based; settings: in vivo; summary of the method: as §1
# [31] = test system: Kidney; test: Biodistribution in kidney of C57BL/6 mouse bearing mouse B16-F0 cells at 0.74 to 0.92 MBq, iv after 1 hr; format: ADME, organism-based; settings: in vivo; summary of the method: as §2
# [32] = Biodistribution in intestinal content of C57BL/6 mouse bearing mouse B16-F0 cells at 0.74 to 0.92 MBq, iv after 6 hrs; format: ADME, organism-based; settings: in vivo; summary of the method: as §2
# [33] = test system: Pancreas; test: Biodistribution in pancreas of C57BL/6 mouse bearing mouse B16-F0 cells at 0.74 to 0.92 MBq, iv after 1 hr; format: ADME, organism-based; settings: in vivo; summary of the method: as §2
# [34] = test system: Thyroid gland; test: Biodistribution in thyroid of C57BL/6 mouse bearing mouse B16-F0 cells at 0.74 to 0.92 MBq, iv after 6 hrs; format: ADME, organism-based; settings: in vivo; summary of the method: as §3
# [35] = test system: Thyroid gland; test: Biodistribution in thyroid of C57BL/6 mouse bearing mouse B16-F0 cells at 0.74 to 0.92 MBq, iv after 24 hrs; format: ADME, organism-based; settings: in vivo; summary of the method: as §3
Ratio [1],Drug uptake [2],Drug uptake [3],Drug uptake [4],Drug uptake [5],Drug uptake [6],Ratio [7],Drug uptake [8],Drug uptake [9],Drug uptake [10],Drug uptake [11],Drug uptake [12],Drug uptake [14],logD [15],Ratio [16],Drug uptake [17],Drug uptake [18],Drug uptake [19],Drug uptake [20],Ratio [21],SMILES,other results
5.79,14.41 % ID/g,1.7 % ID/g,8.2 % ID/g,9.8 % ID/g,1.61 % ID/g,5.07,18.52 % ID/g,8.3 % ID/g,4.84 % ID/g,12.78 % ID/g,3.63 % ID/g,13.2 % ID/g,1.69,2.71,35.41 % ID/g,0.79 % ID/g,0.67 % ID/g,4.19 % ID/g,0.58,CCN(CC)CCNC(=O)c1cc2cc([125I])ccc2[nH]1.Cl,Ratio [13]: 3.91; Drug uptake [22]: 5.86 % ID/g; Drug uptake [23]: 1.5 % ID/g; Drug uptake [24]: 2.79 % ID/g; Drug uptake [25]: 8.09 % ID/g; Drug uptake [26]: 11.86 % ID/g; Drug uptake [27]: 21.84 % ID/g; Drug uptake [28]: 10.2 % ID/g; Drug uptake [29]: 0.8 % ID/g; Ratio [30]: 1.69; Drug uptake [31]: 4.19 % ID/g; Drug uptake [32]: 79.85 % ID/g; Drug uptake [33]: 7.15 % ID/g
38.73,2.06 % ID/g,0.15 % ID/g,2.7 % ID/g,5.8 % ID/g,0.07 % ID/g,39.14,9.93 % ID/g,4.7 % ID/g,0.07 % ID/g,5.66 % ID/g,0.32 % ID/g,5.18 % ID/g,1.3,18.16,12.74 % ID/g,0.23 % ID/g,0.17 % ID/g,0.8 % ID/g,2.28,CCN(CC)CCNC(=O)c1c[nH]c2ccc([125I])cc2c1=O.Cl.Cl,Drug uptake [34]: 8.55 % ID/g; Drug uptake [35]: 5.09 % ID/g; Drug uptake [22]: 6.79 % ID/g; Drug uptake [23]: 0.92 % ID/g; Drug uptake [24]: 0.28 % ID/g; Drug uptake [25]: 1.24 % ID/g; Drug uptake [26]: 5.16 % ID/g; Drug uptake [27]: 22.27 % ID/g; Drug uptake [28]: 4.1 % ID/g; Drug uptake [29]: 2.4 % ID/g; Ratio [30]: 67; Drug uptake [31]: 2.8 % ID/g; Drug uptake [32]: 61.06 % ID/g; Drug uptake [33]: 5.74 % ID/g
3.23,9.41 % ID/g,5.32 % ID/g,12.1 % ID/g,17.2 % ID/g,2.25 % ID/g,5.39,34.72 % ID/g,19.6 % ID/g,1.96 % ID/g,33.1 % ID/g,7.11 % ID/g,36.62 % ID/g,1.87,2.42,48.03 % ID/g,5.57 % ID/g,5.91 % ID/g,12.59 % ID/g,2.09,CCN(CC)CCNC(=O)c1ccc2cc([125I])ccc2n1.Cl.Cl,Ratio [13]: 30.54; Drug uptake [22]: 18.3 % ID/g; Drug uptake [23]: 1.79 % ID/g; Drug uptake [24]: 10.63 % ID/g; Drug uptake [25]: 11.56 % ID/g; Drug uptake [26]: 10.92 % ID/g; Drug uptake [27]: 65.36 % ID/g; Drug uptake [28]: 25.4 % ID/g; Drug uptake [29]: 5.9 % ID/g; Ratio [30]: 10.02; Drug uptake [31]: 11.82 % ID/g; Drug uptake [32]: 23.36 % ID/g; Drug uptake [33]: 9.8 % ID/g
9.13,7.83 % ID/g,4.46 % ID/g,21.7 % ID/g,40.7 % ID/g,1.49 % ID/g,14.54,20.33 % ID/g,17 % ID/g,2.34 % ID/g,24.79 % ID/g,7.53 % ID/g,32.3 % ID/g,1.12,5.4,24.33 % ID/g,2.91 % ID/g,3.09 % ID/g,9.3 % ID/g,2.17,CCN(CC)CCNC(=O)c1cnc2cc([125I])ccc2n1.Cl.Cl,Ratio [13]: 26.87; Drug uptake [34]: 83.77 % ID/g; Drug uptake [35]: 94.22 % ID/g; Drug uptake [22]: 25.26 % ID/g; Drug uptake [23]: 2.04 % ID/g; Drug uptake [24]: 4.69 % ID/g; Drug uptake [25]: 14.21 % ID/g; Drug uptake [26]: 13.18 % ID/g; Drug uptake [27]: 21.09 % ID/g; Drug uptake [28]: 27.7 % ID/g; Drug uptake [29]: 12.5 % ID/g; Ratio [30]: 7.26; Drug uptake [31]: 16.46 % ID/g; Drug uptake [33]: 7.6 % ID/g
